Assay outcomes (PubChem)
PG9 Ab binder = PG9 antibody binding by small molecule. TR-FRET gp120-PG9 antibody binding. inhibition, % at 6.7 µM. 360,000 compounds, 0.43% hits; in the data active = inhibition above about 8.5%
NR2E3 ag-1 = human photoreceptor-specific nuclear receptor agonism | Q9Y5X4 | CHO-S Gal4-NCOR/VP16-NR2E3 two-hybrid, luciferase | inhibition of corepressor binding, % at 3.98 µM | 360,000 compounds, 0.35% hits | AID 602229;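 active = inhibition above the mean of all tested compounds plus 3 SD, cut at about 70% in these data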;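 note: 0% = DMSO with NR2E3 transfected cells and 100% = cells lacking NR2E3 construct; higher means lower luciferase signal from less NR2E3 corepressor binding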
Rev-erbA mod = Rev-erb alpha (human) modulation. Rev-erbα–FITC-DNA binding, fluorescence polarization, 90 min. activity, % at 10 µM. 370,000 compounds, 0.79% hits. AID 1259318;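 active = activity above about 14%, limit read from the data; passing the limit was not always enough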;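 note: 0% = DMSO wells with 35 nM protein and 100% = DMSO wells with 750 nM protein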
Target sequence (P20393 whole entry, looked up): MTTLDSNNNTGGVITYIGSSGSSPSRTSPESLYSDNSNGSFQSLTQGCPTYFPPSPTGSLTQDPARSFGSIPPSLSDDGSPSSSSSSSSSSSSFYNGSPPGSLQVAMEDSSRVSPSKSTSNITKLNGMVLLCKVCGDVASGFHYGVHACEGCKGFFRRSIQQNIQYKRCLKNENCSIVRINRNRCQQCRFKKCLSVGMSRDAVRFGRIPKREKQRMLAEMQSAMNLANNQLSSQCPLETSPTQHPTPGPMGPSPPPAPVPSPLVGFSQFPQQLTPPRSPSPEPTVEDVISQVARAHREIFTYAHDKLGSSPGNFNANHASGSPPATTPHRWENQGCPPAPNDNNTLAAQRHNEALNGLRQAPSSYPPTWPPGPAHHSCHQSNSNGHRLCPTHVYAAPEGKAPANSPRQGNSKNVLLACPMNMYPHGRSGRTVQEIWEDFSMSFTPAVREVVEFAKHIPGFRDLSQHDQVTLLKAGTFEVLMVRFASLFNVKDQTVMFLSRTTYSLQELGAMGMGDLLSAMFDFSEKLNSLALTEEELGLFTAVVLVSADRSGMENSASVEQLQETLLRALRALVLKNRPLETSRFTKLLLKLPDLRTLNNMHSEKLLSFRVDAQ
NR2E3 ag-2 = agonists of human nuclear receptor NR2E3; GST-NR2E3/biotin-RetCOR TR-FRET, 1536-well; inhibition of corepressor binding, % at 4.78 µM; 320,000 compounds, 0.12% hits;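 active = percent inhibition above the cutoff of mean plus 3 SD of all tested compounds, set per screening campaign, cut at about 20% in these data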;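 note: 0% = DMSO wells and 100% = biotin wells as full block of FRET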
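Material: NR2E3–RetCOR corepressor complex / Amount: 1.35 nM GST-NR2E3 / Medium: Tris pH 7.5 / Compound: single nominal compound dose of 4.8 µM / Incubation: 5 h at 4 °C / Technique: TR-FRET, Eu(K)-anti-GST donor, streptavidin-D2 acceptor, ex 340, em 617/671 nm / Read-out basis: percent loss of FRET ratio relative to control wells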
PG9 binder conf = confirmation of small molecules binding HIV-1 gp120 antibody PG9; AID 651571; TR-FRET PG9 antibody binding, biochemical; 1,500 compounds, 90% hits; inhibition, % at 6.7 µM; shares compounds with PG9 Ab binder; in the data active = inhibition above about 9%
PGV04 counter = counter-screen for PG9 binders: binding control antibody PGV04 | shares compounds with PG9 Ab binder | TR-FRET PGV04 antibody-gp120 binding, biochemical | inhibition, % at 6.7 µM | 1,500 compounds, 95% hits; in the data active = inhibition above about 9.5%
PG9 bind DR = small molecules binding HIV-1 gp120 antibody PG9; shares compounds with PG9 Ab binder; TR-FRET PG9 antibody-gp120 binding inhibition; IC50, µM; 95 tested, under 10 active; AID 651848; in the data active = IC50 below about 10 µM
PGV04 DR counter = PGV04 binding, dose response counter-screen; AID 651937; IC50, µM; shares compounds with PG9 Ab binder; 95 compounds, 20% hits; TR-FRET binding to control antibody PGV04
PG126 DR counter = PG126 binding, dose response counter-screen; shares compounds with PG9 Ab binder; TR-FRET binding to antibody PG126, counterscreen; IC50, µM; 95 compounds, 20% hits
Rev-erbA confirm = confirmation of modulators of human Rev-erb alpha DNA binding | shares compounds with Rev-erbA mod | activation, % at 25 µM | 3,000 compounds, 61% hits | Rev-erb alpha FITC-DNA binding, fluorescence polarization, 90 min | AID 1259319;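 active = activation at or above a set limit, or at least 3 SD above the negative control mean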;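 note: 0% = 35 nM protein with DMSO and 100% = 750 nM protein high control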
An asterisk follows results filed as active; i = inactive; / = not tested or not shown. Only some compounds are listed: those with a hit (about 1.5% of all), similar ones and a draw of the others. Cut-off read from the data, not from the text of the source, unless noted: active = IC50 below about 9 µM; inactive = the rest.

SMILES	PG9 Ab binder	NR2E3 ag-1	Rev-erbA mod	NR2E3 ag-2	PG9 binder conf	PGV04 counter	Rev-erbA confirm	others
Cc1cccc(C)c1NC(=O)CSc1nc(C)c(CC(=O)c2ccc(Br)cc2)c(C)c1C#N	26*	-56	141*	-9	53*	70*	78*
COc1cccc(-n2c(=O)[nH]cc(C(=O)Nc3ccc4c(c3)OCCO4)c2=O)c1	29*	11	3	1	7	9	/
COC(=O)C1CN(Cc2cn(Cc3ccccc3)nn2)CCS(=O)(=O)N1Cc1ccc(OC)cc1 (stereo not given)	/	/	2	/	/	/	/
Brc1ccc2nc(-c3ccc(CN4CCC(c5nc6ccccc6[nH]5)CC4)cc3)c(-c3ccccc3)nc2c1	-1	/	16*	/	/	/	12*
CCCOc1ccc2cc(C(=O)NCc3ccccc3)c(=O)oc2c1	11*	-6	70*	7	38*	56*	29*
CC(=O)Nc1c(-c2ccc(F)cc2)nc2ncccn12	/	/	-5	/	/	/	/
Cc1ccc2c(COC(=O)CNS(=O)(=O)c3ccccc3)cc(=O)oc2c1	2	6	3	/	/	/	/
O=C(NCCN1CCC(Cc2ccccc2)CC1)C1CCCN(S(=O)(=O)c2ccccc2)C1 (stereo not given)	/	/	4	/	/	/	/
O=C(CSc1nc(O)c(C2CCCCC2)c(=O)[nH]1)Nc1ccc(Cl)cc1	-1	-13	0	3	/	/	/
COc1ccccc1-n1cnc2sc(-c3ccccc3)cc2c1=O	1	-28	20*	0	/	/	5
CC(C)C(=O)OCCCN1CCC2(CCC(c3ccccc3)CC2)C1=O (stereo not given)	/	/	-2	/	/	/	/
Nc1ccc(N(CCO)CCO)cc1	-15	-10	-9	1	/	/	/
N#C/C(C(=O)NCc1ccco1)=C1/SC=C(c2ccccc2)N1c1ccccc1	41*	-1	38*	-2	42*	59*	30*
O=C1CC(c2ccc(F)cc2)Cc2nc(NCc3ccco3)ncc21 (stereo not given)	9.4*	-6	6	3	18*	23*	/
C=CCN(Cc1ccc2c(c1)OCO2)C(C#Cc1ccccc1)c1ccccc1C(F)(F)F (stereo not given)	/	/	-4	/	/	/	/
Cc1sc2ncnc(N3CCC(C(=O)Nc4ccc(C#N)cc4)CC3)c2c1C	15*	-6	27*	-2	16*	10*	19*	PG9 bind DR=>67;PGV04 DR counter=8.4*;PG126 DR counter=8.7*
COc1ccc(-n2c(=O)[nH]cc(C(=O)Nc3ccc4c(c3)OCCO4)c2=O)cc1OC	-2	8	-1	0	/	/	/
CC(=O)c1cccc(NC(=O)c2cccc(N3C(=O)c4ccccc4C3=O)c2)c1	22*	-9	-10	4	25*	22*	/	PG9 bind DR=i;PGV04 DR counter=i;PG126 DR counter=i
NC(=O)c1sc2nc3c(c(-c4ccco4)c2c1N)CCC3	0	0	-6	11	/	/	/
CCOc1ccccc1-c1nc(-c2cc3ccc(C)cc3[nH]c2=O)no1	18*	16	66*	2	13*	27*	44*
COC(=O)[C@]12C[C@H](CC(=O)N3CCOCC3)C(=O)N(Cc3ccco3)C1=C[C@H](COCc1ccccc1)O[C@@H]2C	/	/	8	/	/	/	/
COc1ccc(C(=O)Nc2nc(C)c(C)s2)cc1OC	-1	-99	-3	2	/	/	/
Cc1ccc(-n2nccc2-c2nn(-c3cccc(C(F)(F)F)c3)c(=O)n(C)c2=O)cc1	-1	-9	33*	-3	/	/	10
COC(=O)c1c(NC(=O)CN2C(=O)NC3(CCc4ccccc4C3)C2=O)sc2c1CCCCC2 (stereo not given)	15*	-18	30*	2	22*	34*	26*
